The source of these data is PubChem BioAssay AID704 (The Scripps Research Institute Molecular Screening Center, 2007).

Out of some 97,000 compounds screened, about 770 (0.79%) were called active.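 How the source made its calls: active means inhibition above the screen-wide mean plus 3 SD (cut at about 35% in these data); inactive means the rest.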 Many of the other results were omitted from the sample, so actives are more common in it than they were.

For this test, the target named is Protein Rev (Human immunodeficiency virus type 1 group M subtype B (isolate WMJ22)) (UniProt P05866). Put plainly: disruptors of Rev peptide-RRE RNA complex – biochemical, FRET, protein-RNA interaction, primary screen (AID 704).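 Further: 0% = median DMSO wells and 100% = median Neomycin B control wells.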 The settings on record: Rev peptide-RRE RNA binding, at 8 µM, hits give high values. Put shortly: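 Material: labelled RRE RNA duplex and labelled Rev peptide / Buffer or medium: HEPES pH 7.5 salt buffer with EDTA / Compound dosing: single point, 8 µM final nominal compound concentration / Benchmarks: DMSO low control, neomycin B high control / Timing: 5 min preincubation and 15 min binding, 25 °C / Technique: FRET fluorescence readout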
Chain of Protein Rev (Human immunodeficiency virus type 1 group M subtype B (isolate WMJ22)) (P05866 whole entry, looked up): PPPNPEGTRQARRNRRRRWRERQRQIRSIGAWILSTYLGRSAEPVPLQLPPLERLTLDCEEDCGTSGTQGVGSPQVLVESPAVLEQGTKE
Regarding `O=C(Nc1sc2c(c1-c1nc3ccccc3[nH]1)CCCC2)C1CC1`, the inhibition (usually the relative decrease from the control value, in per cent) was 12.5% (inactive).

Regarding `COc1cc(C(=O)OC(C)C(=O)NCC2CCCCC2)cc(NC(=O)c2ccco2)c1OC` (stereo not drawn), the inhibition is -0.95% (inactive).

On to `COc1cc(N2CCCC2)c(OC)cc1/C=C(/C#N)c1cccc(Br)c1`, for which the inhibition was 115% [fluorescence artefact?] (active).

As to `Cc1cccc(C)c1N1CCN(S(=O)(=O)N2CCOCC2)CC1`, the inhibition was 8.84% (inactive).

Consider `NC1=NC(=O)C2(COC(c3ccccc3Cl)OC2)S1` (stereo not drawn), for which the inhibition was 1.07% (inactive).

As for `COc1ccc(Nc2nc(=O)[nH]nc2C)cc1`, the inhibition was 4.41% (inactive).

As to `CCOc1cc(/C=C2/N=C(c3ccc(C(C)(C)C)cc3)OC2=O)cc(Cl)c1OS(C)(=O)=O`, the inhibition is -2.97% (inactive).

As for `CCOCc1nnc(NC(=O)CSc2ccc(C)cc2)s1`, the inhibition was 6.99% (inactive).

As for `COc1ccc(CNC(=O)c2c(C)cc(=O)oc2C)cc1OC`, the inhibition was 10.2% (inactive).

Take `Cc1ccc(-n2c(CNc3ccc(F)cc3)nnc2SCC(=O)N2CCOCC2)cc1`: the inhibition is 5.16% (inactive).

As for `COc1ccc(CN(CC(=O)NC2CCCC2)C(=O)CCC(=O)Nc2cc(C)on2)cc1`, the inhibition is -2.37% (inactive).

With `O=C(Cc1c[nH]c2ccccc12)OCCOC(=O)Cc1c[nH]c2ccccc12`, the inhibition was 3.26% (inactive).

Consider `CC1CN(c2nc(-c3ccccc3)nnc2-c2ccccc2)CC(C)O1` (stereo not drawn), for which the inhibition was 8.23% (inactive).

Regarding `CN1/C(=C\C(=O)c2oc3ccccc3c2N)C(C)(C)c2ccccc21`, the inhibition is 6.51% (inactive).

For `COc1ccc(CCNC(=S)NC(=O)/C=C/c2ccc(C)cc2)cc1OC`, the inhibition was -2.76% (inactive).

Regarding `COc1cccc(C(=O)Nc2ccc(N3CCCC3)cc2)c1`, the inhibition is 9.26% (inactive).

Turning to `CCc1nnc(NC(=O)c2nc3nccc(C)n3n2)s1`, the inhibition is 12.3% (inactive).

In the case of `Cc1ccc(S(=O)(=O)Nc2nc3ccccc3nc2N2CCc3ccccc3C2)cc1`, the inhibition was 6.67% (inactive).

As to `CCOC(=O)c1sc(C)c2c1NC(C)(c1cccc3ccccc13)NC2=O` (stereo not drawn), the inhibition is 18.2% (inactive).

For `CCOC(=O)c1cc(C#N)c(N2CCCCC2)nc1-c1ccccc1`, the inhibition is 14.6% (inactive).

As for `Cc1nn(CCOc2ccccc2)c(=O)n1-c1ccccc1F`, the inhibition was 5.48% (inactive).

With `Clc1ccc(-n2nnnc2CN2CCCCC2)cc1Cl`, the inhibition is 1.19% (inactive).

Consider `CCCNC(=O)c1c(N)n(-c2ccc(S(N)(=O)=O)cc2)c2nc3ccccc3nc12`, for which the inhibition was 1.66% (inactive).

Turning to `CCCC(=O)n1nc(-c2ccccc2)nc1N`, the inhibition was 0.74% (inactive).

In the case of `CCOC(=O)c1cc2n(c1N)-c1ccccc1C2=O`, the inhibition was 107% [fluorescence artefact?] (active).

Consider `CCOC(=O)N1CCN(c2c(NCCCN3CCCC(C)C3)c(=O)c2=O)CC1` (stereo not drawn), for which the inhibition is 1.25% (inactive).

For `C=CCc1ccc(OCCOc2cccc(/C=N/n3cnnc3)c2)c(OC)c1`, the inhibition was -0.22% (inactive).

With `COc1ccc(-n2nc(C(=O)NCC(=O)Nc3cccc(C)n3)c3ccccc3c2=O)cc1`, the inhibition was 6.83% (inactive).

For the compound `COc1cccc(OC)c1C(=O)Nc1ccc(N2CCCCC2)cc1`, the inhibition was 4.3% (inactive).

With `O=C(O)c1ccccc1NC(=S)NC(NC(=O)c1ccccc1[N+](=O)[O-])C(Cl)(Cl)Cl` (stereo not drawn), the inhibition was -3.09% (inactive).

Turning to `O=C(C1=C(O)C(=O)N(Cc2ccccc2)C1c1cccnc1)c1ccco1` (stereo not drawn), the inhibition is 7.49% (inactive).

Consider `CCN(CC)c1ccc(NC(=O)c2ccc(Cl)nc2)cc1`, for which the inhibition was -7.72% (inactive).

Turning to `Cc1cccc(CSc2nnc(NC(=O)CSc3nnc(C)s3)s2)c1`, the inhibition is 2.97% (inactive).

Regarding `Cc1nc(-c2ccccc2)sc1-c1nc(-c2ccccc2)ncc1S(=O)(=O)c1ccccc1`, the inhibition was 2.59% (inactive).

Take `CCN(CC)C(=O)CSc1ncnc2c1cnn2-c1ccccc1`: the inhibition is 9.25% (inactive).

Turning to `Cc1nn(C)c(Oc2ccccc2)c1[N+](=O)[O-]`, the inhibition was 4.97% (inactive).

`COC(=O)C(C)n1cnc2c(nnn2-c2cccc(Cl)c2)c1=O` (stereo not drawn): the inhibition was 3.58% (inactive).

Turning to `CCN(CC)c1ccc2oc(=O)c(C)nc2c1`, the inhibition was 121% [fluorescence artefact?] (active).

Turning to `Cc1ccccc1N/N=C/c1ccc(N2CCOCC2)cc1`, the inhibition is 6.17% (inactive).

Consider `CC1=NN(c2cccc(Cl)c2)C(=O)C12CC(C)=C(C)CS2` (stereo not drawn), for which the inhibition is 16.6% (inactive).

Turning to `CCCN1CC=C2C(C#N)=C(N)C(C#N)(C#N)C(c3cc(OC)ccc3OC)C2C1` (stereo not drawn), the inhibition was 71.8% (active).

On to `CN(C)CCNC(=O)Nc1cccc(Cl)c1Cl`, for which the inhibition was 2.97% (inactive).

As for `CC(C)c1cc(C(N)=O)c(NC(=O)c2cccc(COc3ccc(Br)cc3)c2)s1`, the inhibition was 15.9% (inactive).

Take `CCOC(=O)C1=C(CN2CCc3ccccc32)NC(=O)NC1c1ccc(Cl)cc1` (stereo not drawn): the inhibition is 10.3% (inactive).

For the compound `Cc1cccc(NC(=O)CSc2nc3c(c(=O)[nH]2)CCCC3)c1C`, the inhibition is 5.45% (inactive).

As for `CSc1nc(N(C)NC(=O)c2cccc(C)c2)c2ccccc2n1`, the inhibition is 3.84% (inactive).

In the case of `COc1ccccc1C(c1nnnn1C(C)(C)C)N1CCN(Cc2ccccc2)CC1` (stereo not drawn), the inhibition was 5.48% (inactive).

Turning to `Cc1cccc(COc2ccccc2/C=N/Nc2ccc([N+](=O)[O-])cc2)c1`, the inhibition was 64% (active).

As for `OC(COc1ccc2c(c1)CCC2)CN1CCN(c2cccc(Cl)c2)CC1` (stereo not drawn), the inhibition was 13.2% (inactive).

In the case of `COc1cccc2c1OCC(C(=O)NCc1ccc(Cl)cc1Cl)=C2`, the inhibition is 10.5% (inactive).

Take `Cc1cc(C)cc(OCC(=O)NNC(=O)c2cc3ccccc3oc2=O)c1`: the inhibition was 3.32% (inactive).

As to `COc1ccc(N(CC(=O)NC2CCCCC2)S(=O)(=O)c2c(C)[nH]c(=O)[nH]c2=O)cc1`, the inhibition was -2.97% (inactive).

With `COc1ccc(C(=O)N2CC3(C)CC2CC(C)(C)C3)cc1OC` (stereo not drawn), the inhibition is 1.95% (inactive).

On to `N#C/C(=C(/O)Cc1cccc2ccccc12)c1nc2ccccc2s1`, for which the inhibition is 3.55% (inactive).

For `Cc1c(-c2ccccc2)cn2c1-c1ccc(C)n1CC2`, the inhibition is 47.1% (active).

On to `OC(COCCC12CC3CC(CC(C3)C1)C2)CN1CCCCC1` (stereo not drawn), for which the inhibition is -1.79% (inactive).

With `O=C(/C=C/c1cc2c(cc1Br)OCO2)NCc1ccc(Cl)cc1`, the inhibition is 7.84% (inactive).

Consider `C=CCNc1cnn(-c2ccc(C)cc2)c(=O)c1Cl`, for which the inhibition is -1.57% (inactive).

In the case of `CN(c1ccccc1)c1ccc(/C=c2\s/c(=C(/C#N)C(=O)C(C)(C)C)n(Cc3ccco3)c2=O)cc1`, the inhibition was 117% [fluorescence artefact?] (active).

Consider `c1ccc(-c2csc(N3CCc4ccccc4C3)n2)cc1`, for which the inhibition is 3.58% (inactive).

For the compound `Cc1[nH]c2ccccc2c1C(=O)COC(=O)C(C)C`, the inhibition was 2.32% (inactive).

In the case of `COC(=O)C1=C(C)N=C2SC(C)C(=O)N2C1/C=C/c1ccccc1` (stereo not drawn), the inhibition is 4.63% (inactive).

`CCCCCCCCOC1OC(CO)C(O)C(O)C1NC(C)=O` (stereo not drawn): the inhibition was -1.01% (inactive).

Turning to `CCCCSc1[nH]c(=O)c(C(=O)OCC)cc1C#N`, the inhibition is 0.71% (inactive).

In the case of `COc1ccc(-c2cc(C3CCN(c4ncccc4[N+](=O)[O-])CC3)[nH]n2)cc1`, the inhibition is 15.1% (inactive).

For the compound `COc1cc(C(=O)NC(=S)NCc2ccco2)cc(OC)c1OC`, the inhibition is -0.1% (inactive).

Regarding `COc1ccc(C2CC(c3ccc(C)cc3)Nc3nc(N)nn32)cc1` (stereo not drawn), the inhibition was 3.26% (inactive).

As for `CN(C)CCCn1c(N)c(C#N)c2nc(C#N)c(C#N)nc21`, the inhibition was 44.4% (active).

On to `CCN1CC=C2C(C#N)=C(N)C(C#N)(C#N)[C@H](c3ccoc3)[C@H]2C1`, for which the inhibition was 61.7% (active).

On to `O=S(=O)(N1CCCCC1)N1CCNCC1`, for which the inhibition was 0.92% (inactive).

As for `CCN1C(=O)C(CC(=O)Nc2cc(C)ccc2C)SC1=Nc1ccc(S(N)(=O)=O)cc1` (stereo not drawn), the inhibition was 9.41% (inactive).

`Cc1nn(-c2ccccn2)c2c1C(c1ccncc1)C1=C(CC(C)(C)CC1=O)N2` (stereo not drawn): the inhibition is 12.1% (inactive).

As to `CCNCCC(=O)N1c2ccccc2Sc2ccc(NC(=O)OCC)cc21`, the inhibition was -4.36% (inactive).

Take `Cc1ccc(S(=O)(=O)/N=C(/Nc2ccccn2)c2ccc(Cl)cc2)cc1`: the inhibition was 3.03% (inactive).

Consider `O=C(O)C1CCN(C(=O)OCc2ccccc2)CC1`, for which the inhibition was 2.49% (inactive).

On to `O=C(Nc1ccccc1-c1nnn(CC(=O)N2CCCc3ccccc32)n1)c1cccc(Cl)c1`, for which the inhibition is 13.6% (inactive).

For `CC(=O)c1ccc(S(=O)(=O)N2CCN(c3nc4c(C)c(C)ccc4cc3C#N)CC2)cc1`, the inhibition is 9.9% (inactive).

In the case of `Cc1cc(N2CCN(S(=O)(=O)c3ccc(C)c(C)c3)CC2)c2ccccc2n1`, the inhibition was 16.5% (inactive).

As to `CC(C)OCCCNc1nc2c(c(=O)n(Cc3ccccc3F)c(=O)n2C)n1C`, the inhibition is 8.58% (inactive).

On to `O=C(c1cc2c(s1)CCC2)N1CCN(c2ccccc2)CC1`, for which the inhibition is -4.48% (inactive).

For `Cc1ccc(-c2noc(CSc3nnc(-c4ccncc4)n3-c3ccc(F)cc3)n2)cc1`, the inhibition is 1.43% (inactive).

Turning to `CC(=O)Nc1cccc(/C(C)=N/NC(=O)c2ccccc2Cl)c1`, the inhibition is -0.39% (inactive).

Turning to `CCOc1nnc(C)c2c(C)n(-c3cccc(Cl)c3)nc12`, the inhibition was 53.5% (active).

Regarding `O=C1c2ccccc2C(=O)c2c1cccc2N1CCN(Cc2ccccc2)CC1`, the inhibition is 10.8% (inactive).

As to `CCOC(=O)c1[nH]c2ccc(C)cc2c1N=C(C)N(C)C`, the inhibition is 7.68% (inactive).

For the compound `CN(C)c1ccc(/C=C2\NC(=S)N(Cc3ccccc3)C2=O)cc1`, the inhibition was 136% [fluorescence artefact?] (active).

For `CC(=O)Nc1cccc(Oc2cc(C#N)c(C#N)cc2N2CCOCC2)c1`, the inhibition was 5.35% (inactive).

Turning to `Cc1cc2c(c(=O)n1Cc1ccco1)C(c1ccccc1)C(C#N)=C(N)O2` (stereo not drawn), the inhibition was 7.8% (inactive).

Turning to `Cn1c2c(c(=O)n(C)c1=O)C(c1cccc([N+](=O)[O-])c1)Nc1ccccc1O2` (stereo not drawn), the inhibition was 0.04% (inactive).

With `COC(=O)C1=C(C)NC(=O)NC1/C=C/c1ccccc1` (stereo not drawn), the inhibition is 7.27% (inactive).

In the case of `CC1=NN(Cc2ccccc2)C(=O)/C1=C/c1ccc(N(C)C)cc1`, the inhibition was 13.1% (inactive).

As for `O=C(COc1ccc(/C=N/NS(=O)(=O)c2ccccc2)cc1)NCCc1ccccc1`, the inhibition is 6.41% (inactive).

On to `CCCn1c(O)c(CN2CCCC(C)C2)c(C)c(C#N)c1=O` (stereo not drawn), for which the inhibition is 42.6% (active).
